According to ChEMBL document CHEMBL1155475, “Semisynthesis and pharmacological activities of thyroxine analogs: Development of new angiogenesis modulators” (2010):

How the values were obtained:
Assay type in all cases: functional
Mus musculus = assay: Stimulation of angiogenesis in Matrigel plug implanted C57BL/6 mouse assessed as increase of hemoglobin level after 14 days at 10 ug/plug by Matrigel assay
In short: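 Mouse subcutaneous Matrigel plug. Matrigel is kept cold and compound is added with or without agonist. Plugs are injected subcutaneously at three sites per animal, 100 µL total. On day 14 the plugs are collected, homogenized in ddH2O and centrifuged 4000 rpm for 10 min. Supernatant is mixed with Drabkin's reagent for 15–30 min, A540 is read, and hemoglobin (mg/mL) is taken from a standard curve. Three implants per mouse, n = 6 per group.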

Gallus gallus [1] = species on record: Gallus gallus; assay: Stimulation of angiogenesis of fertilized chicken egg membrane assessed as stimulation of blood vessel formation at 10 ug/CAM after 48 hrs by CAM assay
In short: (§1)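 Chick chorioallantoic membrane model. Filter disks are soaked in 3 mg/mL cortisone acetate in 95% ethanol, air-dried, then saturated with test agent, L-T4 or FGF, and placed on the CAM. Agents are tested at 10 µg/CAM. Tissue beneath the disk is harvested after 48 h and examined by stereomicroscope at 50× with digital image capture. Data are mean ± SEM, n = 8.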

Gallus gallus [2] = species on record: Gallus gallus; assay: Antiangiogenesis of fertilized chicken egg membrane assessed as inhibition of FGF-induced blood vessel formation at 10 ug/CAM after 48 hrs by CAM assay; in short: as §1

SMILES: CCNC(Cc1cc(I)c(Oc2cc(I)c(O)c(I)c2)c(I)c1)C(=O)O (configuration not stated)
- Activity (Mus musculus): 45%
- Activity (Gallus gallus [1]): 86%

SMILES: CC(C)[Si](OC(=O)C(Cc1cc(I)c(Oc2cc(I)c(O)c(I)c2)c(I)c1)NC(=O)OC(C)(C)C)(C(C)C)C(C)C (configuration not stated)
- Activity (Mus musculus): 0%
- Activity (Gallus gallus [1]): 4%

SMILES: CNC(Cc1cc(I)c(Oc2cc(I)c(O)c(I)c2)c(I)c1)C(=O)O (configuration not stated)
- Activity (Mus musculus): 87%
- Activity (Gallus gallus [1]): 44%

SMILES: CCNC(Cc1cc(I)c(Oc2cc(I)c(O)c(I)c2)c(I)c1)C(=O)OCC (configuration not stated)
- inhibition (Gallus gallus [2]): 38%

SMILES: N[C@@H](Cc1cc(I)c(Oc2cc(I)c(O)c(I)c2)c(I)c1)C(=O)O [LEVOTHYROXINE]
- Activity (Mus musculus): 100%
- Activity (Gallus gallus [1]): 88%

SMILES: CCCC(=O)NC(Cc1cc(I)c(Oc2cc(I)c(O)c(I)c2)c(I)c1)C(=O)O (configuration not stated)
- Activity (Mus musculus): 62%
- Activity (Gallus gallus [1]): 34%

SMILES: CC(C)[Si](OC(=O)C(Cc1cc(I)c(Oc2cc(I)c(OCC3CO3)c(I)c2)c(I)c1)NC(=O)OC(C)(C)C)(C(C)C)C(C)C (configuration not stated)
- Activity (Mus musculus): 0%
- Activity (Gallus gallus [1]): 34%

SMILES: CC(C)(C)OC(=O)NC(Cc1cc(I)c(Oc2cc(I)c(OCC3CO3)c(I)c2)c(I)c1)C(=O)OCC1CO1 (configuration not stated)
- Activity (Mus musculus): 0%
- Activity (Gallus gallus [1]): 56%

SMILES: CC(=O)NC(Cc1cc(I)c(Oc2cc(I)c(OC(C)=O)c(I)c2)c(I)c1)C(=O)O (configuration not stated)
- Activity (Mus musculus): 95%
- Activity (Gallus gallus [1]): 67%
